Measurements reported in paper PMC9670593 (Journal of Molecular Liquids, 2022).
Converted amounts (≈) assume the structure as drawn. “And” between values parts separate entries of the source, which are not always exact repeats. Identical values can stand only once. Like-named read-outs stand apart in the source and are kept apart here.

Columns and labels:
[1] = tested on: Escherichia coli; settings: cited from earlier work
[2] = tested on: Escherichia coli (ATCC: 25922); test: Antibacterial agar disc diffusion; assay type: cell-based; settings: for zone of inhibition at 100 µg/mL: Escherichia coli, read-out: Inhibition zones (mm); for Activity index (%): relative to ampicillin; for Inhibition zones (mm): 5-mm discs, 100 μg/mL
Outline: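 E. coli ATCC 25922 grown on Mueller–Hinton agar, 18–24 h at 35 °C. Inoculum adjusted to McFarland 0.5 (1.5x 10^8 CFU/mL) and swabbed as a lawn on Mueller–Hinton plates. Test compounds were stocked at 20 mg in 1 mL DMSO, and 5-mm paper discs were loaded with 100 μg/mL. Inhibition zone diameter was measured against ampicillin as standard, with DMSO as negative control. Assayed twice.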

[3] = tested on: Escherichia coli (ATCC: 25922); test: Antibacterial minimal inhibitory concentration; assay type: cell-based; settings: 24 h; for Minimum Inhibition concentration (MIC): E. coli
Outline: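 Test compounds were stocked at 20 mg/mL in DMSO. Ampicillin was run as standard drug and DMSO as negative control. MIC reported in μM.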

[4] = tested on: MCF-7: a human breast cancer cell line; test: Cytotoxicity MTT assay, MCF-7; assay type: cell-based; settings: for IC50: read-out: IC50 MCF-7; for IC50 MCF-7: means ± SD, n = 3
Outline: (§1)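 Cells were kept in DMEM with 0.2 % sodium bicarbonate and 10 % FBS at 37 °C, 5 % CO2, humidified. Only batches above 98 % trypan-blue viability were used. 10,000 cells/well adhered 24 h before treatment. MTT (5 mg/ml PBS stock, 10 μl per 100 μl) was added for 4 h, formazan dissolved in DMSO and read at 550 nm. Background-corrected survival = ODt/ODc ×100 versus untreated controls; IC50 taken from dose–response curves; cisplatin reference.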

[5] = tested on: HELA: cancerous cervical tumor cells; test: Cytotoxicity MTT assay, HELA; assay type: cell-based, human; settings: for IC50: read-out: IC50 HELA; for IC50 HELA: means ± SD, n = 3; for cytotoxic activity class, HELA: class by IC50 (µg/mL)
Outline: as §1

[6] = tested on: HEK293: human embryonic kidney cells; test: Cytotoxicity MTT assay, HEK293 normal cells; assay type: cell-based; settings: for IC50 HEK293: MTT, normal cell line, means ± SD, n = 3
Outline: as §1

[7] = Formation stability constant of the complexes; assay type: physicochemical; settings: metal:ligand 1:2
[8] = biological target: Human serum albumin (HSA) (Homo sapiens, UniProt P02768); test: HSA binding, fluorescence quenching titration; settings: slope of Fo/F vs [metal complex]
Human serum albumin (HSA), sequence (P02768 25-609): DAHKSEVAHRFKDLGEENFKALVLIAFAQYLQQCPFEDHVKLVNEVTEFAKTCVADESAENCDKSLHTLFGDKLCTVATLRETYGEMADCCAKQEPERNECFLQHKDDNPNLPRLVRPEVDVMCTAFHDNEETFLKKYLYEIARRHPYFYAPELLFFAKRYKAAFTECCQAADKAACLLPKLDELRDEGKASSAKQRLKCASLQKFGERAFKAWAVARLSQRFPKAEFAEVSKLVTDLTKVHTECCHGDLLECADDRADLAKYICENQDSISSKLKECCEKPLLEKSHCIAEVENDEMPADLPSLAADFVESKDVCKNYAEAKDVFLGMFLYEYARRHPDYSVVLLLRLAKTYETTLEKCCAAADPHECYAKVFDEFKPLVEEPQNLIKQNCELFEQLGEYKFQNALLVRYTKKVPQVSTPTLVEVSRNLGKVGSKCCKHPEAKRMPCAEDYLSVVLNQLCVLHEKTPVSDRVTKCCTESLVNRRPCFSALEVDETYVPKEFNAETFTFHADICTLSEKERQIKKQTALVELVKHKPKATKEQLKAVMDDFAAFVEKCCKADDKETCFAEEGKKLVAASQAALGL
Outline: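 HSA concentration fixed spectrophotometrically at 278 nm using ε 35,219 M−1cm−1 (1 cm quartz). Increasing amounts of metal complex were titrated into constant HSA. Tryptophan fluorescence was excited at 280 nm and emission recorded over 300–400 nm. KSV was taken as the slope of the Stern–Volmer plot Fo/F versus [complex].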

| Compound | concentration showing complete inhibition of Escherichia coli [1] | reported growth-inhibiting concentration toward Escherichia coli ([1]; practical value for more than 24 h) | zone of inhibition at 100 µg/mL [2] | Activity index (%) [2] | MIC ([3]; Escherichia coli, read-out: Minimum Inhibition concentration (MIC)) | IC50 ([4]; Homo sapiens, MCF7a) | IC50 ([5]; Homo sapiens, HeLa) | IC50 ([6]; Homo sapiens, HEK293, read-out: IC50 HEK293) | formation stability constant for the complexes [7] | fluorescence constant (Kvs; Stern-Volmer quenching constant KSV) with HSA [8] | Inhibition zones (mm) [2] | Minimum Inhibition concentration (MIC) [3] | IC50 MCF-7 ([4]; MTT) | IC50 ([4]; MTT) | IC50 HELA ([5]; MTT) | IC50 ([5]; MTT) | IC50 HEK293 [6] | cytotoxic activity class, MCF-7 ([4]; class by IC50 (µg/mL)) | cytotoxic activity class, HELA [5] |
| --- | --- | --- | --- | --- | --- | --- | --- | --- | --- | --- | --- | --- | --- | --- | --- | --- | --- | --- | --- |
| O=[N+]([O-])[O-].[Ag+] [AgNO3] | > 8.5 µM | 6.5 µM | – | – | – | – | – | – | – | – | – | – | – | – | – | – | – | – | – |
| CC1(C)S[C@@H]2[C@H](NC(=O)[C@H](N)c3ccccc3)C(=O)N2[C@H]1C(=O)O [Ampicillin, reference compound] | – | – | 33 mm | 100% | – | – | – | – | – | – | – | – | – | – | – | – | – | – | – |
| CC(=O)Oc1ccccc1C(=O)Nc1ncc([N+](=O)[O-])s1 [Free NTZ, 2-(acetyloxy)-N-(5-nitro-2-thiazolyl) benzamide, reference compound] | – | – | 8 mm | 24% | 105 µM (≈ 32.3 µg/mL) | 62 µg/mL and 202 µM | 78 µg/mL and 254 µM | 1050 ± 10 µg/mL (≈ 3.42 mM) | – | – | – | – | – | – | – | – | – | – | – |
| [Ag(NTZ)2]NO3 [NTZ-Ag(I)] | – | – | – | 85% | – | – | – | – | 4.22 × 10^5 | 3e+06 M⁻¹ | 28 mm | 5.5 µM | 39 ± 4 µg/mL | 50.8 µM | 45 ± 2 µg/mL | 58.7 µM | 660 ± 3 µg/mL | – | – |
| [Au(NTZ)2]Cl3 [NTZ-Au(III)] | – | – | – | 37% | – | – | – | – | 17.92 × 10^5 | 7e+06 M⁻¹ | 12 mm | 27.5 µM | 25 ± 5 µg/mL | 27.3 µM | 8.9 ± 4 µg/mL | 9.7 µM | 675 ± 5 µg/mL | Moderate | very strong (1–10 (very strong)) |
| [Ru(NTZ)2Cl2]Cl [NTZ-Ru(III)] | – | – | – | 61% | – | – | – | – | 34.37 × 10^5 | 4e+06 M⁻¹ | 20 mm | 7.5 µM | 10.5 ± 2 µg/mL | 12.8 µM | 6.5 ± 3 µg/mL | 7.9 µM | 265 ± 5 µg/mL | – | very strong (1–10 (very strong)) |
